Test results as given in publication PMC2705627 (Journal of immunology (Baltimore, Md. : 1950), 2008).
pEC50: −log10 of the molar value. “Also recorded” adds a separate entry of the source. Residues, ends and D or L forms follow the SMILES beside them. *: point of attachment. For = O=C*

What was measured:
mFPR1 [1] = biological target: T1, mFPR1 (Mus musculus, UniProt P33766); experiment: Ca2+ mobilization in mFPR1-RBL cells; assay type: cell-based
T1 sequence (P33766 1-364): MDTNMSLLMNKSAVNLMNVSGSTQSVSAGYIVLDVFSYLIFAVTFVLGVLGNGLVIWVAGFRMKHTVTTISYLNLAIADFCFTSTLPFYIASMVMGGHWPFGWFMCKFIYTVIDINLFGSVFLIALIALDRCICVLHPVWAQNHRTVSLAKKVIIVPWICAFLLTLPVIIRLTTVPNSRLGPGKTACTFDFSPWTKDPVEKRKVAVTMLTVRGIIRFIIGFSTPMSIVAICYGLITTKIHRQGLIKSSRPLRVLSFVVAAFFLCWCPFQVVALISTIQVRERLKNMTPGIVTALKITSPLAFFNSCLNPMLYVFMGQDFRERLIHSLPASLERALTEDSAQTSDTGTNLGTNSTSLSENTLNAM

WT neutrophils = experiment: Superoxide production, WT neutrophils; assay type: cell-based, mouse (C57BL/6)
Procedure, shortened: (§1)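 Bone-marrow neutrophils from age- and gender-matched mfpr1-/- and WT C57BL/6 mice (8–10 wk), 5 × 10^6 cells/ml in HBSS with 0.5% BSA. Preincubated 5 min at 37°C with isoluminol, 40 U/ml HRP and 5 μM cytochalasin B. Chemiluminescence: 5 min basal, then every minute for 15 min after agonist. SOD controls; 200 ng/ml PMA time course. Peptide responses as area under curve over first 10 min; two experiments in triplicate.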

mfpr1^-/- neutrophils [2] = experiment: Superoxide production, mfpr1-/- neutrophils; assay type: cell-based, mouse (mfpr1^-/-)
Procedure, shortened: as §1

neutrophils from dog = conditions: cited from earlier work
mouse neutrophils [3] = experiment: Superoxide production, mouse bone marrow neutrophils; assay type: cell-based
Procedure, shortened: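 Isoluminol-enhanced chemiluminescence on mouse bone-marrow neutrophils at 5 × 10^6 cells/ml in HBSS with 0.5% BSA, preincubated 5 min at 37°C with isoluminol, 40 U/ml HRP and 5 μM cytochalasin B. Basal reading 5 min, then agonist at graded concentrations, read each minute for 15 min; SOD controls run in parallel. Cumulative superoxide taken as area under curve over first 5 min; two experiments in duplicate.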

mouse neutrophils [4] = experiment: Degranulation; assay type: cell-based, mouse (C57BL/6)
Procedure, shortened: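 WT C57BL/6 and mfpr1-/- bone-marrow neutrophils preincubated with 10 μM cytochalasin B in HBSS, 20 mM HEPES (pH 7.4), 0.1% BSA: 15 min on ice, then 15 min at 37°C. Stimulated 10 min at 37°C, chilled and spun. Supernatant mixed 1:1 with 10 mM 4-methylumbelliferyl β-D-glucuronide (pH 4.0, 0.1% Triton X-100) 15 min at 37°C. Glycine/EDTA stop (pH 10.4); fluorescence 365/460 nm, as % of lysate total.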

mFPR1 [5] = biological target: T1, mFPR1; conditions: cited from earlier work
[6] = tested on: neutrophils from mfpr1-deficient mice; conditions: ex vivo; cited from earlier work
mFPR2 [7] = conditions: vs mFPR1; cited from earlier work
[8] = tested on: human formyl peptide receptor (FPR) 1; conditions: cited from earlier work
neutrophils from cat = conditions: cited from earlier work
mouse neutrophils [9] = conditions: mice; cited from earlier work
mouse neutrophils [10] = experiment: Ca2+ mobilization, mouse bone marrow neutrophils; assay type: cell-based
neutrophils from cow = conditions: cited from earlier work
neutrophils from pig = conditions: cited from earlier work
mFPR1 [11] = biological target: T1, mFPR1; conditions: cited from earlier work; remark: listed apart in the source
[12] = tested on: mock-transfected RBL cells; experiment: ERK1/2 phosphorylation in mock-transfected RBL cells; assay type: cell-based, rat; conditions: at the concentrations tested (10 nM, 1 μM)
Procedure, shortened: (§2)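 Stably transfected or mock-transfected RBL-2H3 cells cultured 24 h, serum-starved 4 h, then stimulated over various time intervals. Stopped on ice in SDS-PAGE loading buffer, sonicated and boiled. Western blot with anti-phospho-ERK1/2 (1/1000), loading checked with anti-ERK1/2 (1/1000), HRP anti-rabbit secondary (1/3000). Two independent experiments.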

mouse neutrophils [13] = conditions: cited from earlier work
mouse neutrophils [14] = experiment: Ex vivo chemotaxis; assay type: cell-based; conditions: CD1 mice, Transwell, 30 min, 37°C
Procedure, shortened: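 Bone marrow neutrophils from CD1 mice, purified on a Nycoprep/72% Percoll gradient after RBC lysis. Cells at 5 × 10^6 cells/ml in HBSS/0.5% BSA, prewarmed 20 min at 37°C. Agonist placed in BSA-precoated lower wells under 3 μm pore inserts, cells added on top. After 30 min at 37°C, cells in the bottom chamber were counted. Counts with ligand in both chambers were subtracted to remove chemokinesis.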

mFPR1 [15] = biological target: T1, mFPR1; experiment: ERK1/2 phosphorylation in mFPR1-RBL cells; assay type: cell-based; conditions: Western blot
Procedure, shortened: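 RBL-2H3 cells stably expressing mFPR1 (G418-selected; DMEM, 20% FBS, 250 μg/ml G418), with untransfected RBL cells as control. Cultured 24 h, serum-starved 4 h, then stimulated at graded concentrations for various times. Lysed in ice-cold SDS loading buffer, sonicated, boiled. Western blot for phospho-ERK1/2, with total ERK1/2 as loading control. Two independent experiments.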

mfpr1^-/- neutrophils [16] = experiment: Degranulation; assay type: cell-based, mouse (mfpr1^-/-); conditions: KO
Procedure, shortened: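 Bone marrow neutrophils from 8-10 wk mfpr1-/- mice (C57BL/6 background) and matched WT mice. Cells preincubated with 10 μM cytochalasin B in HBSS, 20 mM HEPES pH 7.4, 0.1% BSA, 15 min on ice then 15 min at 37°C. Stimulated 10 min at 37°C, then chilled. Supernatant reacted with 4-methylumbelliferyl β-D-glucuronide (pH 4.0), 15 min at 37°C. Fluorescence read at 365/460 nm. Release expressed as % of total from Triton X-100 lysate.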

human neutrophils = conditions: cited from earlier work
FPRL1 = conditions: b40: fMIVIL ref 22; b3: fMLF ref 16; cited from earlier work
mFPR2 [17] = experiment: ERK1/2 phosphorylation in mFPR2-RBL cells; assay type: cell-based, mouse; conditions: at the concentrations tested; data not shown
Procedure, shortened: as §2

CC[C@H](C)[C@H](NC(=O)[C@H](CCSC)NC=O)C(=O)N[C@@H](Cc1ccccc1)C(=O)N[C@@H](CC(C)C)C(=O)O [fMIFL, N-formyl-Met-Ile-Phe-Leu] (For-MIFL-OH)
pEC50 (mFPR1 [1]): 8.00

CC[C@H](C)[C@H](NC(=O)[C@H](CCSC)NC=O)C(=O)N[C@H](C(=O)N[C@H](C(=O)N[C@@H](CC(C)C)C(=O)O)[C@@H](C)CC)C(C)C [fMIVIL, N-formyl-Met-Ile-Val-Ile-Leu] (For-MIVIL-OH)
pEC50 (mFPR1 [1]): 8.00

CCCCCCCCCCCCCC(=O)O[C@@H]1[C@@H](C)[C@@]2(O)[C@@H](C=C(CO)C[C@]3(O)C(=O)C(C)=C[C@@H]23)[C@@H]2C(C)(C)[C@]12OC(C)=O [phorbol ester, phorbol myristate ester]
superoxide production on phorbol ester stimulation, WT neutrophils (WT neutrophils; 200 ng/ml phorbol myristate ester, WT compared with KO): responded similarly
superoxide production on phorbol ester stimulation, mfpr1-/- neutrophils (mfpr1^-/- neutrophils [2]; 200 ng/ml phorbol myristate ester, KO compared with WT): responded similarly

N-formyl-Met-Leu-Phe [fMLF]
response of dog neutrophils (neutrophils from dog): do not respond
superoxide production at 5 μM relative to fMIVIL and fMIFL (mouse neutrophils [3]; 5 μM): about one-half
threshold concentration for superoxide generation (mouse neutrophils [3]; isoluminol chemiluminescence, 37°C): above 1 μM
β-glucuronidase release, percent of cell-associated enzyme (mouse neutrophils [4]; 10 μM (maximal concentration used), WT neutrophils): 5%
β-glucuronidase release relative to maximal release by fMIVIL and fMIFL (mouse neutrophils [4]; 10 μM fMLF): about one-half
lowest concentration with significant β-glucuronidase release (mouse neutrophils [4]; WT neutrophils, not significant below 1 μM): ≥ 1 µM
superoxide production, WT neutrophils (WT neutrophils; C57BL/6 WT): less potent
agonist concentration required for calcium mobilization (mFPR1 [5]): ≥ 100 nM
responsiveness of mfpr1-deficient neutrophils to fMLF [6]: decreased responsiveness
response of mFPR2 to fMLF (mFPR2 [7]): responds even more weakly
agonist activity at human FPR1 [8]: potent agonist
response of cat neutrophils (neutrophils from cat): do not respond
fMLF concentration required for degranulation and superoxide production (mouse neutrophils [9]): 5 to 10 µM
Ca2+ mobilization at 10 nM (mouse neutrophils [10]; 10 nM, FLIPR dye): but not fMLF
lowest concentration with evident Ca2+ mobilization (mouse neutrophils [10]; not evident below 100 nM): ≥ 100 nM
response of cow neutrophils (neutrophils from cow): do not respond
response of pig neutrophils (neutrophils from pig): do not respond
ERK1/2 phosphorylation at 50 nM (mFPR1 [11]): but not fMLF
ERK1/2 phosphorylation in mock-transfected RBL cells [12]: none of the peptides was able to induce detectable phosphorylation
potency loss on mouse neutrophils vs human neutrophils (mouse neutrophils [13]; less potent for mouse than for human neutrophils): 100 -fold
concentration required for mouse neutrophil activation (mouse neutrophils [13]; mouse neutrophils, ref 17 (ref 17, 20)): requiring micromolar concentrations for cell activation; also recorded: requires micromolar concentrations; also recorded: micromolar concentration range
neutrophil migration at 100 nM (mouse neutrophils [14]): did not stimulate significant neutrophil migration
superoxide production, mfpr1-/- neutrophils (mfpr1^-/- neutrophils [2]; mfpr1^-/-): very little superoxide was generated
ERK1/2 phosphorylation at 10 nM (mFPR1 [15]; 10 nM): but not at 10 nM
ERK1/2 phosphorylation at 1 μM (mFPR1 [15]; 1 μM): could induce ERK1/2 phosphorylation
β-glucuronidase release at 100 nM, mfpr1-/- neutrophils (mfpr1^-/- neutrophils [16]; 100 nM): none of the three peptides was able to induce β-glucuronidase release
β-glucuronidase release above 1 μM, mfpr1-/- neutrophils (mfpr1^-/- neutrophils [16]; peptide concentrations above 1 μM): only a small amount of enzyme was released
ERK1/2 phosphorylation in human neutrophils (human neutrophils): rapid phosphorylation of the MAPKs ERK1/2
concentration inducing bactericidal functions in human neutrophils (human neutrophils; human neutrophils): nanomolar concentrations
concentration inducing Ca2+ flux (mFPR1 [1]; mFPR1-RBL): above 1 μM
affinity/response at FPRL1 (FPRL1): low affinities; also recorded: low-affinity receptor for fMLF
ERK1/2 phosphorylation in mFPR2-RBL cells (mFPR2 [17]): none of the peptides was able to induce detectable phosphorylation

Superoxide dismutase
effect on detection of superoxide (mouse neutrophils [3]; SOD, 250 units, added 10 min before stimulation with 1 μM peptide): effectively inhibited the detection of superoxide
